Experimental data reported in ChEMBL document CHEMBL3046143, “Occurrence and distribution of organochlorine pesticides (OCPs) in tomato (Lycopersicon esculentum) crops from organic production” (J Agric Food Chem, 2003).
Where a name gives a salt, the structure may show the parent alone.

Experiments:
Root [1] = test: Drug uptake in Solanum lycopersicum (tomato) root after 1 to 15 days post germination by GC-ECD analysis; format: ADME
Summary of the method: (§1)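 Organically grown tomatoes: seeded October 2000 in a pine-needle-enriched plot (period 1), transplanted in November to an unamended plot (periods 2–3), harvested March 2001. Tissues were blender-homogenized and analyzed by GC-ECD on a 30 m SPB-5 capillary column, with helium carrier at 1.5 mL/min. Quantified against external OCP standards as mean ng/g dry wt; LODs were 0.12–0.4 ng/g dry wt; samples were run in duplicate.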

Stem [2] = test: Drug uptake in Solanum lycopersicum (tomato) stem after 60 to 151 days post germination by GC-ECD analysis; format: ADME; summary of the method: as §1
[3] = Root bioconcentration factor assessed as compound concentration in tomato plant dry mass to compound concentration in soil dry mass after 60 to 151 days post germination
Summary of the method: (§2)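 Root bioconcentration factor is the mean OCP concentration in tomato roots divided by the mean concentration in bulk soil, both on a dry weight basis. Both matrices were analyzed by GC-ECD with external standard quantification. Period 1 was in a pine-needle-enriched seedbed plot and periods 2–3 in an unamended transplant plot. Soil water content was measured by oven drying at 110 °C.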

Fruit [4] = test: Drug uptake in Solanum lycopersicum (tomato) fruit peel after 60 to 151 days post germination by GC-ECD analysis; format: ADME; summary of the method: as §1
Root [5] = test: Drug uptake in Solanum lycopersicum (tomato) root after 16 to 59 days post germination by GC-ECD analysis; format: ADME; summary of the method: as §1
[6] = Octanol-water partition coefficient, log KOW of the compound; format: physicochemical; conditions: read-out: log KOW
Root [7] = test: Drug uptake in Solanum lycopersicum (tomato) root after 60 to 151 days post germination by GC-ECD analysis; format: ADME; summary of the method: as §1
[8] = Root bioconcentration factor assessed as compound concentration in tomato plant dry mass to compound concentration in soil dry mass after 1 to 15 days post germination; summary of the method: as §2
Stem [9] = test: Drug uptake in Solanum lycopersicum (tomato) stem after 16 to 59 days post germination by GC-ECD analysis; format: ADME; summary of the method: as §1
Leaf [10] = test: Drug uptake in Solanum lycopersicum (tomato) leaves after 16 to 59 days post germination by GC-ECD analysis; format: ADME; summary of the method: as §1
Leaf [11] = test: Drug uptake in Solanum lycopersicum (tomato) leaves after 1 to 15 days post germination by GC-ECD analysis; format: ADME; summary of the method: as §1
Stem [12] = test: Drug uptake in Solanum lycopersicum (tomato) stem after 1 to 15 days post germination by GC-ECD analysis; format: ADME; summary of the method: as §1
[13] = Root bioconcentration factor assessed as compound concentration in tomato plant dry mass to compound concentration in soil dry mass after 16 to 59 days post germination; summary of the method: as §2
Leaf [14] = test: Drug uptake in Solanum lycopersicum (tomato) leaves after 60 to 151 days post germination by GC-ECD analysis; format: ADME; summary of the method: as §1
Fruit [15] = test: Drug uptake in Solanum lycopersicum (tomato) fruit flesh after 60 to 151 days post germination by GC-ECD analysis; format: ADME; summary of the method: as §1

Structure (SMILES)	Drug uptake (Root [1]) [ng/g]	Drug uptake (Stem [2]) [ng/g]	Ratio [3]	Drug uptake (Fruit [4]) [ng/g]	Drug uptake (Root [5]) [ng/g]	logP [6]	Drug uptake (Root [7]) [ng/g]	Ratio [8]	Drug uptake (Stem [9]) [ng/g]	Drug uptake (Leaf [10]) [ng/g]	Drug uptake (Leaf [11]) [ng/g]	Drug uptake (Stem [12]) [ng/g]	Ratio [13]	Drug uptake (Leaf [14]) [ng/g]	Drug uptake (Fruit [15]) [ng/g]
O=S1OC[C@@H]2[C@H](CO1)[C@@]1(Cl)C(Cl)=C(Cl)[C@]2(Cl)C1(Cl)Cl (stereo partly drawn) [ALPHA-ENDOSULFAN]	0.8	0.9	4.3	12.3	1.3	< 4	0.3	10	0.9	1.5	1	1.2	18.6	3.5	4.5
Cl[C@H]1[C@H](Cl)[C@H](Cl)[C@@H](Cl)[C@H](Cl)[C@H]1Cl [ALPHA-HEXACHLOROCYCLOHEXANE]	1.9	1.3	13	1.4	0.4	< 4	1.3	9.5	1.1	0.8	1.2	1.7	4	0.6	7.4
O=S1OC[C@@H]2[C@H](CO1)[C@]1(Cl)C(Cl)=C(Cl)[C@]2(Cl)C1(Cl)Cl (stereo partly drawn) [BETA-ENDOSULFAN]	2	1.6	15	10.8	0.9	< 4	0.9	50	3.2	2.9	1.1	1.1	15	3.3	6.6
Cl[C@H]1[C@H](Cl)[C@@H](Cl)[C@H](Cl)[C@@H](Cl)[C@@H]1Cl [BETA-HEXACHLOROCYCLOHEXANE]	3.7	2.1	3	1.5	1.1	< 4	1.2	9.2	4.2	2.2	4.2	8.9	2.7	1.6	5.4
Clc1ccc(C(c2ccc(Cl)cc2)C(Cl)(Cl)Cl)cc1 [CHLOROPHENOTHANE]	19.2	6.8	–	8.8	2.5	> 6	7.3	2.6	10.5	8.24	8.9	9.4	–	2.3	29.2
Cl[C@H]1[C@H](Cl)[C@@H](Cl)[C@H](Cl)[C@@H](Cl)[C@H]1Cl [DELTA-HEXACHLOROCYCLOHEXANE]	3.7	1.6	1.5	1.4	0.8	< 4	1.7	18.5	3.6	1.1	2.4	4.7	0.7	1.2	2.3
ClC(Cl)=C(c1ccc(Cl)cc1)c1ccc(Cl)cc1 [DICHLORODIPHENYLDICHLOROETHYLENE]	9.1	1.8	–	3.2	23.2	–	2.4	5.3	8.6	2.2	2.8	7.4	–	6	6.4
O=S1(=O)OCC2C(CO1)C1(Cl)C(Cl)=C(Cl)C2(Cl)C1(Cl)Cl (stereo not given) [ENDOSULFAN SULFATE]	151.6	82.1	4.5	80.6	21.1	< 4	71.4	9.2	99.7	48.2	126.5	246.9	1.3	38.2	305.5
Cl[C@H]1[C@H](Cl)[C@@H](Cl)[C@@H](Cl)[C@H](Cl)[C@H]1Cl [LINDANE]	16.2	4.6	3.2	2.1	4.7	< 4	3.9	12.3	9.4	4	9.9	27.5	3.9	0.9	14.4
